Experimental data: ChEMBL document CHEMBL2057101, “Fluorocyclines. 2. Optimization of the C-9 side-chain for antibacterial activity and oral efficacy” (J Med Chem, 2012)
Values after ≈ are worked out from the molar mass of the structure shown.

Key:
Streptococcus pneumoniae [1] = test: Antibacterial activity against Streptococcus pneumoniae ATCC 49619 isolate 106; format: functional
Outline: (§1)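 MIC by broth microdilution in liquid medium per CLSI, in cation-adjusted Mueller Hinton broth made fresh and held at 4 °C before testing. Horse blood (defibrinated) added to the medium where appropriate. Runs were accepted only when the comparator antibiotics and ATCC QC strains fell within their recommended ranges.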

Staphylococcus aureus [2] = test: Antibacterial activity against Staphylococcus aureus ATCC 13709 infected in po dosed CD-1 mouse assessed as increase in survival administered as single dose 1 hr post infection measured after 48 hrs post infection; format: functional; conditions: ATCC 13709, po, read-out: PD50
Moraxella catarrhalis = test: Antibacterial activity against Moraxella catarrhalis; format: functional; outline: as §1
Escherichia coli [3] = test: Antibacterial activity against Escherichia coli ATCC 25922 isolate 107; format: functional; outline: as §1
Acinetobacter baumannii = test: Antibacterial activity against Acinetobacter baumannii; format: functional; outline: as §1
Streptococcus pneumoniae [4] = test: Antibacterial activity against tetracycline-resistant Streptococcus pneumoniae isolate 160 expressing tetM gene; format: functional
Streptococcus pneumoniae [5] = test: Antibacterial activity against Streptococcus pneumoniae SPN160; format: functional
Outline: (§2)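 Broth microdilution MIC following CLSI methods in cation-adjusted Mueller Hinton broth, prepared fresh and held at 4 °C before testing. Defibrinated horse blood added to the medium where appropriate. Runs accepted when quality control ranges for comparator antibiotics and ATCC QC strains were met.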

Staphylococcus aureus [6] = test: Antibacterial activity against Staphylococcus aureus ATCC 13709 infected in CD-1 mouse assessed as increase in survival at 3 mg/kg, iv administered as single dose 1 hr post infection measured after 48 hrs post infection; format: functional
Outline: (§3)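 Mouse septicemia screen: S. aureus grown to log phase, diluted in 5% mucin to give 90% mortality within 48 h, inoculum 1.98 × 10⁶ CFU/mouse, 0.5 mL intraperitoneal into female CD-1 mice (18−20 g). Six mice per group. Single 30 mg/kg oral gavage or 3 mg/kg IV dose 1 h post infection. Infection controls received sterile water vehicle. Survival recorded at 48 h.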

Staphylococcus aureus [7] = test: Antibacterial activity against tetracycline-resistant Staphylococcus aureus isolate SA158 expressing TetK gene; format: functional
Staphylococcus aureus [8] = test: Antibacterial activity against Staphylococcus aureus ATCC 13709 infected in CD-1 mouse assessed as increase in survival at 30 mg/kg, po administered as single dose 1 hr post infection measured after 48 hrs post infection; format: functional; outline: as §3
Haemophilus influenzae [9] = test: Antibacterial activity against Haemophilus influenzae 551; format: functional; outline: as §1
Streptococcus pyogenes = test: Antibacterial activity against Streptococcus pyogenes; format: functional; outline: as §1
[10] = Oral bioavailability in rat; format: ADME, organism-based; conditions: in vivo
Klebsiella pneumoniae = test: Antibacterial activity against Klebsiella pneumoniae ATCC 13883; format: functional; outline: as §1
Staphylococcus aureus [11] = test: Antibacterial activity against methicillin-resistant Staphylococcus aureus VL-137; format: functional; outline: as §2
Staphylococcus aureus [12] = test: Antibacterial activity against tetracycline-susceptible Staphylococcus aureus ATCC 13709 Smith isolate SA100; format: functional; outline: as §2
Escherichia coli [13] = test: Antibacterial activity against Escherichia coli isolate EC155 expressing tetA gene; format: functional; outline: as §1
Staphylococcus aureus [14] = test: Antibacterial activity against tetracycline-resistant Staphylococcus aureus isolate SA161 expressing TetM gene; format: functional; outline: as §2
Haemophilus influenzae [15] = test: Antibacterial activity against Haemophilus influenzae 551 infected in immunocompetent Sprague-Dawley rat assessed as reduction in lung CFU per gram of tissue at 50 mg/kg, po administered 5, 24 and 48 hrs post infection measured after 72 hrs; format: functional
Outline: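 Male Sprague-Dawley rats (175–200 g), immunocompetent, infected intratracheally with H. influenzae 551 (0.05 mL) under light anesthesia. Dosing at 5, 24 and 48 h post infection: test agent 100 mg/kg/dose orally or 25 mg/kg/dose IV; azithromycin 50 mg/kg/dose orally. Six rats per dose. Lungs removed 72 h after treatment began, homogenized, serially diluted, plated on TSA-II, incubated overnight at 37 °C in 5% CO2; CFU/g lung calculated.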

Row | Compound | MIC (Streptococcus pneumoniae [1]) [µg/mL] | ED50 (Staphylococcus aureus [2]) [mg/kg] | MIC (Escherichia coli [3]) [µg/mL] | MIC (Streptococcus pneumoniae [4]) [µg/mL] | survival at 3 mg/kg (Staphylococcus aureus [6]) [%] | MIC (Staphylococcus aureus [7]) [µg/mL] | survival at 30 mg/kg (Staphylococcus aureus [8]) [%] | MIC (Klebsiella pneumoniae) [µg/mL] | MIC (Staphylococcus aureus [12]) [µg/mL] | MIC (Escherichia coli [13]) [µg/mL] | MIC (Staphylococcus aureus [14]) [µg/mL] | other results
1 | CN(C)[C@@H]1C(O)=C(C(N)=O)C(=O)[C@@]2(O)C(O)=C3C(=O)c4c(O)c(NC(=O)[C@@H]5CCN5C)cc(F)c4C[C@H]3C[C@@H]12 | 0.016 (≈ 0.0294 µM) | 14.3 | 0.016 (≈ 0.0294 µM) | 0.016 (≈ 0.0294 µM) | 100 | 0.016 (≈ 0.0294 µM) | 83 | 0.063 (≈ 0.116 µM) | 0.016 (≈ 0.0294 µM) | 1 (≈ 1.84 µM) | 0.016 (≈ 0.0294 µM) | MIC (Moraxella catarrhalis): 0.016 µg/mL (≈ 0.0294 µM); MIC50 (Moraxella catarrhalis): 0.016 µg/mL (≈ 0.0294 µM); MIC90 (Moraxella catarrhalis): 0.016 µg/mL (≈ 0.0294 µM); MIC50 (Acinetobacter baumannii): 0.13 µg/mL (≈ 0.239 µM); MIC90 (Acinetobacter baumannii): 1 µg/mL (≈ 1.84 µM); MIC (Streptococcus pneumoniae [5]): 0.016 µg/mL (≈ 0.0294 µM); MIC50 (Streptococcus pneumoniae [5]): 0.016 µg/mL (≈ 0.0294 µM); MIC90 (Streptococcus pneumoniae [5]): 0.016 µg/mL (≈ 0.0294 µM); MIC50 (Haemophilus influenzae [9]): 0.063 µg/mL (≈ 0.116 µM); MIC90 (Haemophilus influenzae [9]): 0.25 µg/mL (≈ 0.459 µM); MIC (Streptococcus pyogenes): 0.016 µg/mL (≈ 0.0294 µM); MIC50 (Streptococcus pyogenes): 0.016 µg/mL (≈ 0.0294 µM); MIC90 (Streptococcus pyogenes): 0.016 µg/mL (≈ 0.0294 µM); bioavailability [10]: 4.6%; MIC50 (Staphylococcus aureus [11]): 0.031 µg/mL (≈ 0.0569 µM); MIC90 (Staphylococcus aureus [11]): 1 µg/mL (≈ 1.84 µM)
2 | CN(C)[C@@H]1C(O)=C(C(N)=O)C(=O)[C@@]2(O)C(O)=C3C(=O)c4c(O)c(NS(C)(=O)=O)cc(F)c4C[C@H]3C[C@@H]12 | 0.016 (≈ 0.0304 µM) | > 30 | 0.25 (≈ 0.476 µM) | 0.016 (≈ 0.0304 µM) | 100 | 4 (≈ 7.61 µM) | 50 | 2 (≈ 3.81 µM) | 0.13 (≈ 0.247 µM) | > 32 | 0.25 (≈ 0.476 µM) | –
3 | CNC(=O)Nc1cc(F)c2c(c1O)C(=O)C1=C(O)[C@]3(O)C(=O)C(C(N)=O)=C(O)[C@@H](N(C)C)[C@@H]3C[C@@H]1C2 | 0.031 (≈ 0.0615 µM) | > 30 | 1 (≈ 1.98 µM) | 0.5 (≈ 0.991 µM) | 83 | 16 (≈ 31.7 µM) | 33 | 4 (≈ 7.93 µM) | 0.25 (≈ 0.496 µM) | > 32 | 2 (≈ 3.96 µM) | –
4 | CC(C)CCNc1cc(F)c2c(c1O)C(=O)C1=C(O)[C@]3(O)C(=O)C(C(N)=O)=C(O)[C@@H](N(C)C)[C@@H]3C[C@@H]1C2 | 2 (≈ 3.86 µM) | > 60 | > 32 | 4 (≈ 7.73 µM) | 17 | 0.13 (≈ 0.251 µM) | 33 | > 32 | 0.25 (≈ 0.483 µM) | > 32 | 0.5 (≈ 0.966 µM) | –
5 | CC[C@H]1OC(=O)[C@H](C)[C@@H](O[C@H]2C[C@@](C)(OC)[C@@H](O)[C@H](C)O2)[C@H](C)[C@@H](O[C@@H]2O[C@H](C)C[C@H](N(C)C)[C@H]2O)[C@](C)(O)C[C@@H](C)CN(C)[C@H](C)[C@@H](O)[C@]1(C)O [AZITHROMYCIN] | – | – | – | – | – | – | – | – | – | – | – | log10CFU/g (Haemophilus influenzae [15]): >=6
